Positions count from the first letter of the chain named.
What was measured:
Conditions in all cases: stereoisomer not certain
OR4S2 (Homo sapiens) = molecular target: T1, OR4S2 (Homo sapiens) (UniProt Q8NH73)
T1 sequence (whole entry): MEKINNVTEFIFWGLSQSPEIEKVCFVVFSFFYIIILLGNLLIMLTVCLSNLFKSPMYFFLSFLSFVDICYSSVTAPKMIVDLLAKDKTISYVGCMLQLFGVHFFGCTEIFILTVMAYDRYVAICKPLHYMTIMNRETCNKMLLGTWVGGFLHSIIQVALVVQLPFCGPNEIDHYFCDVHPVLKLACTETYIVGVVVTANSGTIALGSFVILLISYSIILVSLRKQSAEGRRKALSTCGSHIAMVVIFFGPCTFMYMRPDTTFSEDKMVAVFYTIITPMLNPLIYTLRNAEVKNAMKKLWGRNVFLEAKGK
In short: (§1)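 Transient luciferase assays in mammalian cell lines were common, though methods varied by source. The values come from published papers and their supplementary material, with extra details from the original authors when needed. Responsive refers to a measured signal the original authors judged statistically different from baseline, and non-responsive (inactive) to the remainder.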

OR4X1 (Homo sapiens) = molecular target: T2, OR4X1 (Homo sapiens) (UniProt Q8NH49)
T2 sequence (whole entry): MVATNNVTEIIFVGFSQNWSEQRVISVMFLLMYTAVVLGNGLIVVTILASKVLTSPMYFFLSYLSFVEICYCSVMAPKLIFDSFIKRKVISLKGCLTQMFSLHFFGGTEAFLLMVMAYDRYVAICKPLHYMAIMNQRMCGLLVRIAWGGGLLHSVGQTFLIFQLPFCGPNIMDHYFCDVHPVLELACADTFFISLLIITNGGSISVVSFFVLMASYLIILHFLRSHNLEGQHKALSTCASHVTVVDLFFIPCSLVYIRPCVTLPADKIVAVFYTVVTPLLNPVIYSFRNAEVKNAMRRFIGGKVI
In short: as §1

OR4X2 (Homo sapiens) = molecular target: T3, OR4X2 (Homo sapiens) (UniProt Q8NGF9)
T3 sequence (whole entry): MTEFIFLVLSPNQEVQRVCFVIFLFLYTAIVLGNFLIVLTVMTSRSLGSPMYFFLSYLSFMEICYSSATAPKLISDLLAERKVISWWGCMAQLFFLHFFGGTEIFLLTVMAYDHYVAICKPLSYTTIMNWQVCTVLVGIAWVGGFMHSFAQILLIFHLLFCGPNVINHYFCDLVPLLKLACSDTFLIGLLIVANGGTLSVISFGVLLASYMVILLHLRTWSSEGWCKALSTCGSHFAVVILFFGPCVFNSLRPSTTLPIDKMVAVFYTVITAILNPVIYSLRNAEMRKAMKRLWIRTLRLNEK
In short: as §1

OR51A2 (Homo sapiens) = molecular target: T4, OR51A2 (Homo sapiens) (UniProt Q8NGJ7)
T4 sequence (whole entry): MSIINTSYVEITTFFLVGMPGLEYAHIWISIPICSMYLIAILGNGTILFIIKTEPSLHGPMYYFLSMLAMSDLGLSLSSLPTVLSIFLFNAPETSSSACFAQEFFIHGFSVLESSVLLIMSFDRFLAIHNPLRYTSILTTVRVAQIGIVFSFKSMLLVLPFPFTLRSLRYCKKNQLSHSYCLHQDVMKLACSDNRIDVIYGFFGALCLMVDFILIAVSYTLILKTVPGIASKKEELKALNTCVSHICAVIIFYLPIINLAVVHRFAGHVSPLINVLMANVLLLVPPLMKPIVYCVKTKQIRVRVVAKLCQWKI
In short: as §1

OR51A4 (Homo sapiens) = molecular target: T5, OR51A4 (Homo sapiens) (UniProt Q8NGJ6)
T5 sequence (whole entry): T4 sequence (whole entry) with G59E, T94I, S97N, S167N, P227L, E235Q, G267R, M288T, K289N, W311R
In short: as §1

OR51A7 (Homo sapiens) = molecular target: T6, OR51A7 (Homo sapiens) (UniProt Q8NH64)
T6 sequence (whole entry): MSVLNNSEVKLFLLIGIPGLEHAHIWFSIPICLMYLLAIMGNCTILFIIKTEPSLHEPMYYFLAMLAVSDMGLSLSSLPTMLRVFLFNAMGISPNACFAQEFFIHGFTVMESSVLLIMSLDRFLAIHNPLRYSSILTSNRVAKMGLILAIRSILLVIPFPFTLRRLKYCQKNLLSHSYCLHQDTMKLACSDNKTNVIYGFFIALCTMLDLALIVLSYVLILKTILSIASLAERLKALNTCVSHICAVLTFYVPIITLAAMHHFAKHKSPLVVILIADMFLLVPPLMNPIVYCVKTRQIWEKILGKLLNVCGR
In short: as §1

OR51B2 (Homo sapiens) = molecular target: T7, OR51B2 (Homo sapiens) (UniProt Q9Y5P1)
T7 sequence (whole entry): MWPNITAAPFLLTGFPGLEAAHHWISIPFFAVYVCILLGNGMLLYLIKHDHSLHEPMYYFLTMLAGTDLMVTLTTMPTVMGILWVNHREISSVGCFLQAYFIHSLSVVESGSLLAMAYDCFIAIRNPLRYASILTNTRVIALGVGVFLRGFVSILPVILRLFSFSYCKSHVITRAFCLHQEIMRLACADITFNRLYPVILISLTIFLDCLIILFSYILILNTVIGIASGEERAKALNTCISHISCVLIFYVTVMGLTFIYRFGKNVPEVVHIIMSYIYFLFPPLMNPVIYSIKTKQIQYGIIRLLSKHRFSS
In short: as §1

OR51B4 (Homo sapiens) = molecular target: T8, OR51B4 (Homo sapiens) (UniProt Q9Y5P0)
T8 sequence (whole entry): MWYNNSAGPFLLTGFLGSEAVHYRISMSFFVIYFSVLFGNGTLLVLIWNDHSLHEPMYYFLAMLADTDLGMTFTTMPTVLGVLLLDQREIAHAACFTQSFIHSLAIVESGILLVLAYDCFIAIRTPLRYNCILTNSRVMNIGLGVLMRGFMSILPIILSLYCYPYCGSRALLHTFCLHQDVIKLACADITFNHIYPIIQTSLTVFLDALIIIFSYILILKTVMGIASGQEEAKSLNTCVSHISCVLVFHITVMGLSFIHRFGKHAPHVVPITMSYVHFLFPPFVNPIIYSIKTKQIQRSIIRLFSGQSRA
In short: as §1

OR51B5 (Homo sapiens) = molecular target: T9, OR51B5 (Homo sapiens) (UniProt Q9H339)
T9 sequence (whole entry): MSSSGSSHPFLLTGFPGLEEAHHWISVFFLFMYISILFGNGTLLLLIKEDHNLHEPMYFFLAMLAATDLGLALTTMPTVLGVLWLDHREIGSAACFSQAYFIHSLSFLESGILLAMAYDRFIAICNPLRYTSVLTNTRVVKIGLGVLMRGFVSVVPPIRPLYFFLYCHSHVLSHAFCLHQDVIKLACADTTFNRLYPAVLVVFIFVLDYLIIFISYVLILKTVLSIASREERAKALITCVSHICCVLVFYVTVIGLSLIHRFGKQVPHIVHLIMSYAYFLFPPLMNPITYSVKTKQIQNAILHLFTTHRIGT
In short: as §1

OR51B6 (Homo sapiens) = molecular target: T10, OR51B6 (Homo sapiens) (UniProt Q9H340)
T10 sequence (whole entry): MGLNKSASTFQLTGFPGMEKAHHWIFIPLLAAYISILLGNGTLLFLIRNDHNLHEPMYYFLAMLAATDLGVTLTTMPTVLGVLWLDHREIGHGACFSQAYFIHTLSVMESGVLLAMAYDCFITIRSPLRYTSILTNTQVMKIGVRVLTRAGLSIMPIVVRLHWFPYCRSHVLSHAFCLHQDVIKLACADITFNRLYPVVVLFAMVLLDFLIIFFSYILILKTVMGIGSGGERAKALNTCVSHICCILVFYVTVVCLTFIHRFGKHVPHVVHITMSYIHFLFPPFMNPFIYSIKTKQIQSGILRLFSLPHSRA
In short: as §1

OR51D1 (Homo sapiens) = molecular target: T11, OR51D1 (Homo sapiens) (UniProt Q8NGF3)
T11 sequence (whole entry): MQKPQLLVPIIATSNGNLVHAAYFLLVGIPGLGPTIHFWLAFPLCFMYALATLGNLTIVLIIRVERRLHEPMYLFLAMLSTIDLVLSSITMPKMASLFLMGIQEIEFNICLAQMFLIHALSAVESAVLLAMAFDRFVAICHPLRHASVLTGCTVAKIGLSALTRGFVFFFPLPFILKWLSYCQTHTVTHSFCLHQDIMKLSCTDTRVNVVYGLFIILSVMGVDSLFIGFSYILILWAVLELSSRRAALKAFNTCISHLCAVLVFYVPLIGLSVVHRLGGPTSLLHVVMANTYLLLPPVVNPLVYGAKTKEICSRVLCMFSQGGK
In short: as §1

OR51E1 (Homo sapiens) = molecular target: T12, OR51E1 (Homo sapiens) (UniProt Q8TCB6)
T12 sequence (whole entry): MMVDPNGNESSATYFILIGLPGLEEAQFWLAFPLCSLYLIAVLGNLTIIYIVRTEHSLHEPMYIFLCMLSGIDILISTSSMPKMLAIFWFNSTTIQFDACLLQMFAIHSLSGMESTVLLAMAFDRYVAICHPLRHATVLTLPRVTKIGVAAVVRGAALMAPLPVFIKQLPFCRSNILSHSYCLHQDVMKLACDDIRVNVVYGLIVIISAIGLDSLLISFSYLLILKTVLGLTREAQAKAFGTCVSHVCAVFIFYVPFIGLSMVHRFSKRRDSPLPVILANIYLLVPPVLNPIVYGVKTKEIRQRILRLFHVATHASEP
In short: as §1

OR51E2 (Homo sapiens) = molecular target: T13, OR51E2 (Homo sapiens) (UniProt Q9H255)
T13 sequence (whole entry): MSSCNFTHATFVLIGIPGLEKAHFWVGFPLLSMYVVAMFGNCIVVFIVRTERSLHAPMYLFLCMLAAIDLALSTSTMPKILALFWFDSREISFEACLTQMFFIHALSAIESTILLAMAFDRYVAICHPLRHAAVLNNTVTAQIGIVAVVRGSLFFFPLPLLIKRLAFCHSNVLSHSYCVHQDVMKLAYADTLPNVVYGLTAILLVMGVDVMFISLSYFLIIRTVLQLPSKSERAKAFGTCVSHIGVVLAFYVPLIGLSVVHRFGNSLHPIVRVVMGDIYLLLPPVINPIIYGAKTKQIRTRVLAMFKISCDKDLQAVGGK
In short: as §1

OR51F2 (Homo sapiens) = molecular target: T14, OR51F2 (Homo sapiens) (UniProt Q8NH61)
T14 sequence (whole entry): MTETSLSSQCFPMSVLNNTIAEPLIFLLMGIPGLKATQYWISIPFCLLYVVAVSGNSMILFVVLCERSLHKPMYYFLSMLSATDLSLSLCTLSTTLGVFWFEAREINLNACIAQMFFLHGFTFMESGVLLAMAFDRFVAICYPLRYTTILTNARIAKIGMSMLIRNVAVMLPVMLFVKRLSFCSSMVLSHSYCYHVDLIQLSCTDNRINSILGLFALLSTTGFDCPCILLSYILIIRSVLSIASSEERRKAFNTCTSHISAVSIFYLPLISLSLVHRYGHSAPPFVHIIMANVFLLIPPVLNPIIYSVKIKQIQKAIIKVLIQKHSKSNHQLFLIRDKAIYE
In short: as §1

OR51G1 (Homo sapiens) = molecular target: T15, OR51G1 (Homo sapiens) (UniProt Q8NGK1)
T15 sequence (whole entry): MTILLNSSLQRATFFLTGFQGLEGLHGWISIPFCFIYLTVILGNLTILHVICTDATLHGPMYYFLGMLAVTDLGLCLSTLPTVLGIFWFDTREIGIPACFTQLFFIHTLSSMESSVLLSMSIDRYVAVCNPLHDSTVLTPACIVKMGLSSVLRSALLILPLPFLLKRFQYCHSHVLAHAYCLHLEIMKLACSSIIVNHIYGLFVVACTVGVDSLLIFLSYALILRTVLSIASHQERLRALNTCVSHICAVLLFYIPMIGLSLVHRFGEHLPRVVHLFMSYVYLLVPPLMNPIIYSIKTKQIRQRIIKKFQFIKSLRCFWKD
In short: as §1

OR51G2 (Homo sapiens) = molecular target: T16, OR51G2 (Homo sapiens) (UniProt Q8NGK0)
T16 sequence (whole entry): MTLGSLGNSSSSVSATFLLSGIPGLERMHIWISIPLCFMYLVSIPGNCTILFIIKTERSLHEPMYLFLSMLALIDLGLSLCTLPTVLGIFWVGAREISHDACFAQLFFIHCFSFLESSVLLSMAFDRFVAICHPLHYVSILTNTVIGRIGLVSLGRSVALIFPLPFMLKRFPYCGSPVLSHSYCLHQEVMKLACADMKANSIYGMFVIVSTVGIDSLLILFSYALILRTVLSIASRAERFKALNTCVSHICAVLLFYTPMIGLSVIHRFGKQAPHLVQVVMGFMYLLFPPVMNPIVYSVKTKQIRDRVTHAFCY
In short: as §1

OR51I1 (Homo sapiens) = molecular target: T17, OR51I1 (Homo sapiens) (UniProt Q9H343)
T17 sequence (whole entry): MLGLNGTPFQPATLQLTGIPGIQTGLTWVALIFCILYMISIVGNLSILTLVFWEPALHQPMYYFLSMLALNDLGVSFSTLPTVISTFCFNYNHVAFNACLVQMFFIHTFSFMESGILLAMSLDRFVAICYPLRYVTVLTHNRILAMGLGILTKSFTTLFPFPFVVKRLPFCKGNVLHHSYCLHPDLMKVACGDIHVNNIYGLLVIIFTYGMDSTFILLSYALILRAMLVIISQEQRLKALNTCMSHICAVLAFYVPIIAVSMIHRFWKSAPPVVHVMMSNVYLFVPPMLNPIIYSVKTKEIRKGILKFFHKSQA
In short: as §1

Measured: odorant receptor agonist call;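 further: active if original authors judged signal statistically different from baseline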

CC1=C(O)C(=O)C(C)O1 (centres undefined)
inactive: all assays above

CCCC(S)CCOC(C)=O (centres undefined)
inactive: all assays above

From the M2OR odorant receptor database
